Compound activity as filed in PubChem BioAssay.
The list is not random: actives were taken first. Their share in the collection is about 2.6%.
ASAP1 inh = inhibitors of human ASAP1 ArfGAP activity, primary screen, biochemical, fluorescence polarization; Arf-GAP with SH3 domain, ANK repeat and PH domain-containing protein 1 (Homo sapiens), …; ASAP1-stimulated ARF1 GTP hydrolysis, GDP FP detection; inhibition, % at 16.5 µM; 360,000 tested, 0.19% active; AID 624377, 2012; in the data active means inhibition above about 25%
Target sequence (Q9ULH1 325-724 limits assumed): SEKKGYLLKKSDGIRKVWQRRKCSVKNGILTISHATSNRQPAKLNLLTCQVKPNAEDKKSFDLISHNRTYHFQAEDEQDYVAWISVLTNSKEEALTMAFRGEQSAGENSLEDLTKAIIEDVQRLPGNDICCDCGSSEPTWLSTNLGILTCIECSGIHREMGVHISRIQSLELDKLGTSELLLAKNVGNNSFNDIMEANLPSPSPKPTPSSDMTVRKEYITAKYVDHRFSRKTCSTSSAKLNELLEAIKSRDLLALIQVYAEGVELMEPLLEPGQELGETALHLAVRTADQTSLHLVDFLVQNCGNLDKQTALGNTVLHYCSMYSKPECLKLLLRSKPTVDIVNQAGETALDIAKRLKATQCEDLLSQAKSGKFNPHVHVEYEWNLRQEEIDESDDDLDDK
ARFGAP1 inhibitor = inhibitors of rat ARFGAP1 GAP activity, primary screen, biochemical, fluorescence polarization, GDP tracer | AID 651572, 2012 | inhibition, % at 16.5 µM | 360,000 tested, 0.26% active | Arfgap1-stimulated ARF1 GTP hydrolysis, GDP FP detection;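 active means inhibition above a per-plate limit, mean inhibition of low control wells plus 3 SD, cut at about 25% in these data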
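Material – truncated rat Arfgap1 GAP domain · Buffer or medium – HEPES-based buffer, pH 7.5 · Reagent – human ARF1(Δ1-17)-GTP substrate · Dosing – 16.5 µM single point, 1.26% DMSO · Schedule – GTP hydrolysis reaction 2 h at 25 °C · Technique – GDP detection by fluorescence polarization · Benchmarks – No-Arfgap1 wells (100%) versus DMSO full-reaction wells (0%) · Repeats – single replicate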
esBAF inh = Bmi1 luciferase reporter increase in mESCs, primary screen, esBAF inhibitor project, mouse ES cells, Bmi1 luciferase knock-in, single point; reporter increase, % at 12.5 µM; 350,000 tested, 2% active; AID 602393, 2012; 24 h; 100% = twice the neutral-well signal; in the data active means activation above about 40%; inconclusive means no clear call, values can overlap the other calls;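 further: a rise in the Bmi1 reporter signal indicates esBAF inhibition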
SMARCA2 act = SMARCA2 (BRM) function activators, primary screen, cell-based, luminescence, high throughput. 370,000 tested, 1% active. MG213 cells, MMTV-luciferase reporter, dexamethasone, overnight. activation, % at 9.1 µM. AID 652017, 2013; in the data active means activation above about 7.8%
Each line names hits and unclear results; the compound was inactive in the other large screens; ! = a repeat was not active.

CC(C)C(=O)N1CCC1(C)C(=O)Nc1cc(-c2ccccc2)nn1C (configuration not stated)	esBAF inh 50
O=C(Cc1cn2ccsc2n1)OCc1ccccc1	none
Fc1ccccc1/C=N/Nc1ccc(Cl)nn1	esBAF inh 55
O=C(Nc1cccc2cccnc12)c1ccc(Cl)cc1	esBAF inh 45
O=C(Nc1ccc2c(c1)Cc1ccccc1-2)c1ccccc1F	none (no result: esBAF inh)
CC(C)NC(=O)Nc1cccc2c1O[C@@H](CN(C)Cc1ccc(C(=O)O)cc1)[C@H](C)CN([C@H](C)CO)C2=O	none (no result: ASAP1 inh, ARFGAP1 inhibitor, SMARCA2 act)
O=C(NCCc1c[nH]c2ccccc12)c1cnc2sccn2c1=O	esBAF inh 75.6
COc1cccc(-c2ccc([C@H]3[C@@H](CO)N(C(=O)Cc4ccncc4)[C@H]3C#N)cc2)c1	none (no result: ASAP1 inh, ARFGAP1 inhibitor, SMARCA2 act)
COc1ccc(C(O)c2ncc(C(F)(F)F)cc2Cl)cc1 (configuration not stated)	none
O=C(c1ccc(F)cc1)c1cc2ccc(O)cc2oc1=O	none
OCCNc1nc(Nc2ccc(Br)cc2)nc2ccccc12	ASAP1 inh 25.7 (no result: esBAF inh)
C[C@H]1CN([C@@H](C)CO)C(=O)CCCn2cc(nn2)CO[C@H]1CN(C)C(=O)Nc1ccc(C(C)(C)C)cc1	none (no result: ASAP1 inh, ARFGAP1 inhibitor, SMARCA2 act)
O=C(C[C@@H]1C[C@@H]2c3cc(NC(=O)C4CCC4)ccc3O[C@@H]2[C@@H](CO)O1)NCc1cccnc1	none (no result: ASAP1 inh, ARFGAP1 inhibitor, SMARCA2 act)
Cc1cc(Nc2ccccc2)n(C(=O)c2ccc(Cl)cc2)n1	esBAF inh 52.9
C[C@@H]1CCCCO[C@@H](CN(C)C(=O)Nc2ccc3c(c2)OCO3)[C@H](C)CN([C@H](C)CO)C(=O)c2cc(NC(=O)Nc3ccc4c(c3)OCO4)ccc2O1	esBAF inh 80 (no result: ASAP1 inh, ARFGAP1 inhibitor, SMARCA2 act)
CC1(C)Cc2c(cnn2-c2cccc(F)c2)C(NC(=O)CCN2CCCC2=O)C1 (configuration not stated)	none
Clc1ccccc1-c1nnc(-c2ccccc2Cl)o1	esBAF inh 71.0
O=C(C[C@H]1C[C@@H]2c3cc(NC(=O)c4ccc5c(c4)OCO5)ccc3O[C@@H]2[C@@H](CO)O1)NCc1cccc(F)c1	none (no result: ASAP1 inh, ARFGAP1 inhibitor, SMARCA2 act)
COc1ccc(Nc2cnn(-c3nc4ccccc4s3)c(=O)c2Cl)cc1	SMARCA2 act 12 (no result: esBAF inh)
O=[N+]([O-])c1ccccc1/C=N/OCc1ccccc1	esBAF inh 64.6
OC(c1ccccc1)c1ncc(-c2ccccc2Cl)[nH]1 (configuration not stated)	esBAF inh inconclusive, SMARCA2 act 7.9
O=C(Nc1ccc(Cl)cc1)c1ccc2snnc2c1	esBAF inh 56.7
CC1CCCCC12NC(=O)N(CC(=O)Nc1ccc3c(c1)OCO3)C2=O (configuration not stated)	none
C[C@@H]1CN([C@H](C)CO)S(=O)(=O)c2ccc(-c3ccc(F)cc3)cc2O[C@@H]1CN(C)C(=O)c1ccccc1F	none (no result: ASAP1 inh, ARFGAP1 inhibitor, SMARCA2 act)
COc1ccc(C(=O)NCC(=O)OCC(=O)c2c[nH]c3ccccc23)cc1	none
COc1cccc2sc(NNC(=O)C3=COCCO3)nc12	esBAF inh 46
O=C(Nc1ccc(C(=O)c2ccccc2)cc1)c1ccccc1	esBAF inh 61.0
O=[N+]([O-])c1ccc(C=NN2CCCCCC2)cc1	esBAF inh 69
CCN1CCN(Cc2ccccc2NC(=O)Nc2ccc(C)cc2)CC1	esBAF inh 43
CC(C)CC#Cc1ccc2c(c1)O[C@H](CN(C)Cc1cccc(F)c1)[C@@H](C)CN([C@@H](C)CO)S2(=O)=O	none (no result: ASAP1 inh, ARFGAP1 inhibitor, SMARCA2 act)
Cc1sc2nc(SCC(=O)NCCOCCO)nc(N)c2c1C	none
Cc1cc(C(=O)COC(=O)C2=COCCO2)c(C)n1-c1cccc(F)c1	esBAF inh 55
S=C(Nc1ccc2c(c1)OCO2)Nc1ccc2c(c1)OCO2	esBAF inh 50.6
CC(=O)Nc1ccc2c(c1)C(=O)N(C)[C@@H]1CC[C@@H](CC(=O)NCc3ccc4c(c3)OCO4)O[C@H]1CO2	none (no result: ASAP1 inh, ARFGAP1 inhibitor, SMARCA2 act)
Cc1ccccc1S(=O)(=O)N1C[C@H](O)COC[C@H]2O[C@H](CC(=O)NCCc3ccccc3)CC[C@@H]21	none (no result: ASAP1 inh, ARFGAP1 inhibitor, SMARCA2 act)
Cc1ccc(C(=O)Cn2nnc3ccccc32)cc1	esBAF inh 62.6
COC(=O)C1C(=O)c2c([nH]c(C(=O)OCC3CCCO3)c2C)CC1C (configuration not stated)	esBAF inh 55
O=C(CCN1C(=O)c2cccc3cccc(c23)C1=O)Nc1ccccc1	SMARCA2 act 7.9
O=c1c2cc([N+](=O)[O-])ccc2sn1-c1ccccc1	none
COc1ccc(C2=Nc3ccccc3N(C(=O)c3cccnc3)C2C(=O)NC(C)(C)C)cc1 (configuration not stated)	none (no result: esBAF inh)
COc1ccc(CN=C2NN=C(c3ccc(Cl)cc3)CS2)cc1	none (no result: esBAF inh)
Nc1ccc(-n2nc3ccccc3n2)cc1	none (no result: esBAF inh)
COC(=O)c1cc(NC(=O)CC2SC(=Nc3ccccc3)N(CCc3c[nH]c4ccccc34)C2=O)cc(C(=O)OC)c1 (configuration not stated)	ASAP1 inh 27.6
